Measurements of several laboratories.
Each line is one published result; the experiments were not run side by side.
TYK2: Non-receptor tyrosine-protein kinase TYK2 (TYK2, Homo sapiens, UniProt P29597)
TYK2 JH2: Non-receptor tyrosine-protein kinase TYK2, JH2 (TYK2, Homo sapiens, UniProt P29597)

The remaining activity of `CC(C)(C)c1cc(C=C(C#N)C#N)cc(Br)c1O` is reported as 61.3% (TYK2; enzyme activity; inhibitor; 0.5 µM).
For `Nc1ncc(-c2nc(N3CCOCC3)nc(N3CCOCC3)n2)c(C(F)F)n1`, the remaining binding was 15% (TYK2 JH2; binding; competition with immobilised ligand; 10 µM).
The remaining binding of `Cn1cncc1[C@@](O)(COc1ccc(C#N)cc1-c1ccc(OC(F)(F)F)cc1)c1ccc(C#N)cc1` is reported as 100% (TYK2 JH2; cell-free assay; competition with immobilised ligand; 1 µM).
For `COc1ncccc1-c1cnn2ccc(N3CCN(C(=O)OC(C)C)CC3)nc12`, the remaining binding was 76% (TYK2; binding; competition with immobilised ligand; 1 µM).
`N#CC1(c2ccccn2)CCN(Cc2cc(C(=O)O)c(=O)n3ccccc23)CC1` has a remaining binding of 93% (TYK2 JH2; cell-free assay; competition with immobilised ligand; 1 µM).
`Cn1cc(-c2cccc(N3CCc4c(sc5c4CC(C)(C)C5)C3=O)c2CO)cc(Nc2ccncn2)c1=O` gave an inhibition of 3% (TYK2; enzyme activity; inhibitor; 1 µM).
With `Cc1nn(C)cc1-c1nc2c(N3CCN(Cc4ccc(Cl)cc4)CC3)c(Cl)cnc2[nH]1` the remaining binding was 100% (TYK2 JH2; binding; competition with immobilised ligand; 1 µM).
With `Cn1cc(-c2cc(F)cc(N3CCn4c(cc5c4CCCC5)C3=O)c2CO)cc(Nc2ccc(N3CCN(C4COC4)CC3)cn2)c1=O` the inhibition was 1% (TYK2; enzyme activity; inhibitor; 0.1 µM).
For `O=c1[nH]c2ccccc2n1C1CCN(Cc2ccc(-c3[nH]c4cc5ncnc5cc4nc3-c3ccccc3)cc2)CC1`, the remaining signal was 101% (TYK2; cell-free assay; 0.5 µM).
